Calls of active or inactive are those of the source. No cut-off for these calls is given here.
Tests used:
[1] = Intrinsic clearance in human liver microsomes at 1 uM after 30 mins in presence of NADPH; assay type: ADME; conditions: read-out: CLH
[2] = target: T1, Glucokinase regulatory protein (Mus musculus, UniProt Q91X44); test: Induction of GK translocation from nucleus to cytoplasm of mouse hepatocytes preincubated for 20 mins followed by glucose challenge measured after 40 mins by Hoechst 33342 staining-based assay; assay type: cell-based, Hepatocyte
T1 sequence (Q91X44 whole entry): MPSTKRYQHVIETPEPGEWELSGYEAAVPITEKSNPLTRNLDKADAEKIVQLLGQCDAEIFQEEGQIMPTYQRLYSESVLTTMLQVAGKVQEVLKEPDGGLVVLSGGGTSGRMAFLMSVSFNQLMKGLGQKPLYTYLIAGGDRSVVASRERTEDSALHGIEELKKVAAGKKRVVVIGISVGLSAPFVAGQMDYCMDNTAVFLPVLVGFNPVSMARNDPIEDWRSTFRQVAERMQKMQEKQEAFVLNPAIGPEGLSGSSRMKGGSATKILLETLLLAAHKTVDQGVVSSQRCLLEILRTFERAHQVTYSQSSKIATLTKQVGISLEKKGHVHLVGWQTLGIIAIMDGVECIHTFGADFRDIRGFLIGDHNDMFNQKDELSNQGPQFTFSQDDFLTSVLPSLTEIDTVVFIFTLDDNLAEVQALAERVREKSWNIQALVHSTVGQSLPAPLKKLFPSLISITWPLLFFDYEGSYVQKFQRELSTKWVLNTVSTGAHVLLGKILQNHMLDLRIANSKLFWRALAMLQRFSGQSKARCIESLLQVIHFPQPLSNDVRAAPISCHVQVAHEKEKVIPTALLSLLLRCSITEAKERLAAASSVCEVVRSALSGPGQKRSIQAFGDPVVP

[3] = target: T2, Glucokinase regulatory protein (Homo sapiens, UniProt Q14397); test: Inhibition of fluorescein-labeled human GK interaction with biotin-labeled human GKRP incubated for 20 mins prior to addition of fluorescein-labeled GK measured after 2 to 4 hrs by Alpha Screen assay
T2 sequence (Q14397 whole entry): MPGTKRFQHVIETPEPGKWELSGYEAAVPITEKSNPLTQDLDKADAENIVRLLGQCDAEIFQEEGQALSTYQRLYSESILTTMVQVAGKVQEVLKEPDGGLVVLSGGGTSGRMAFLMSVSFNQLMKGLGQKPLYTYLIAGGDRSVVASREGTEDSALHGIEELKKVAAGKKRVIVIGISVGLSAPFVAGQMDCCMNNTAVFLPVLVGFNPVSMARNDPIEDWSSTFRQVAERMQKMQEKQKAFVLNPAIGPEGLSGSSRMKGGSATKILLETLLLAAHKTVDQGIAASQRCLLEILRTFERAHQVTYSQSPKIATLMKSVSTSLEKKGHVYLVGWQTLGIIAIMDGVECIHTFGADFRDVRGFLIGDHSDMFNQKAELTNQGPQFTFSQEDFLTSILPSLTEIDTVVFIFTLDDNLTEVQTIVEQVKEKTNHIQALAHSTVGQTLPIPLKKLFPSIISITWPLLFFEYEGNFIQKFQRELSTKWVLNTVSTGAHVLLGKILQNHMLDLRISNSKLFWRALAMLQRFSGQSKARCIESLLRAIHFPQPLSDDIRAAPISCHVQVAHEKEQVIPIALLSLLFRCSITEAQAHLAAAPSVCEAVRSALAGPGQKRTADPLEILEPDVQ

[4] = Intrinsic clearance in rat liver microsomes at 1 uM after 30 mins in presence of NADPH; assay type: ADME; conditions: read-out: CLH
[5] = Volume of distribution at steady state in rat at 2 mg/kg, iv; assay type: ADME, organism-based; parameters: dose 2 mg/kg, route intravenous; conditions: in vivo, read-out: Vdss
Procedure, shortened: (§1)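 Intravenous PK at 2 mg/kg in 100% DMSO; steady-state volume of distribution derived from plasma profile.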

[6] = Mean residence time in rat at 10 mg/kg, po; assay type: ADME, organism-based; parameters: dose 10 mg/kg, route oral; conditions: in vivo
Procedure, shortened: (§2)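 Oral PK at 10 mg/kg in 1% Tween 80, 2% HPMC, 97% water, […]; mean residence time from plasma profile.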

[7] = Oral bioavailability in rat at 10 mg/kg; assay type: ADME, organism-based; conditions: in vivo
Liver microsome [8] = test: Drug metabolism in rat liver microsomes assessed as oxidation of thiophene ring; assay type: ADME
Liver microsome [9] = test: Drug metabolism in human liver microsomes assessed as cleavage of sufonamide; assay type: ADME
Liver microsome [10] = test: Drug metabolism in human liver microsomes assessed as oxidation of thiophene ring; assay type: ADME
Liver microsome [11] = test: Drug metabolism in rat liver microsomes assessed as cleavage of sufonamide; assay type: ADME
Mus musculus [12] = test: Unbound maximum concentration in C57Bl6 mouse at 10 mg/kg, po; assay type: ADME, organism-based; parameters: dose 10 mg/kg, route oral; conditions: in vivo
Mus musculus [13] = test: Antidiabetic activity in insulin-resistant db/db mouse assessed as reduction of fed blood glucose level at 100 mg/kg, po measured at 6 hrs relative to vehicle-treated control; assay type: functional; parameters: scale not given: the % may be the effect or the level left
[14] = Volume of distribution at steady state in C57Bl6 mouse at 2 mg/kg, iv; assay type: ADME, organism-based; parameters: dose 2 mg/kg, route intravenous; conditions: in vivo, read-out: Vdss; procedure, shortened: as §1
[15] = Oral bioavailability in C57Bl6 mouse at 10 mg/kg; assay type: ADME, organism-based; conditions: in vivo
Mus musculus [16] = test: Antidiabetic activity in insulin-resistant db/db mouse assessed as reduction of fed blood glucose level at 30 mg/kg, po measured at 6 hrs relative to vehicle-treated control; assay type: functional; parameters: scale not given: the % may be the effect or the level left
Mus musculus [17] = test: Antidiabetic activity in insulin-resistant db/db mouse assessed as reduction of fed blood glucose level at 100 mg/kg, po measured at 8 hrs relative to vehicle-treated control; assay type: functional; parameters: scale not given: the % may be the effect or the level left
[18] = Mean residence time in C57Bl6 mouse at 10 mg/kg, po; assay type: ADME, organism-based; parameters: dose 10 mg/kg, route oral; conditions: in vivo; procedure, shortened: as §2
Mus musculus [19] = test: Antidiabetic activity in insulin-resistant db/db mouse assessed as reduction of fed blood glucose level at 50 mg/kg, po measured at 4 to 8 hrs; assay type: functional, organism-based; parameters: dose 50 mg/kg
Procedure, shortened: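 Fed db/db mice from 8–9 wk of age, acclimatized 1 wk; retro-orbital bleed at 8:00 AM, glucose by meter, randomized, only 300–500 mg/dL included. Oral gavage at 9:00 AM in 2% HPMC/1% Tween 80, pH 2.2 (MSA). Blood glucose at 4 and 8 h post-dose versus vehicle groups (n ≥ 7); ANCOVA.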

Liver microsome [20] = test: Drug metabolism in rat liver microsomes assessed as oxidative metabolite formation; assay type: ADME
[21] = Clearance in rat at 2 mg/kg, iv; assay type: ADME, organism-based; parameters: dose 2 mg/kg, route intravenous; conditions: in vivo

SMILES	microsomal CLint at 1 µM [1] [µL/min/mg]	EC50 [2] [nM]	IC50 [3] [nM]	microsomal CLint at 1 µM [4] [µL/min/mg]	also measured
CC(O)(c1ccc(N2CCN(S(=O)(=O)c3cccs3)C[C@@H]2CN2CC3(COC3)C2)cc1)C(F)(F)F (mixture of isomers)	83	> 12500	524	120	
CC#C[C@H]1CN(S(=O)(=O)c2ccc(N)nc2)CCN1c1ccc([C@](C)(O)C(F)(F)F)cc1					Vd [5]: 3.7 L/kg; MRT [6]: 2.9 h; bioavailability [7]: 57%
Nc1cc(S(=O)(=O)N2CCN(c3ccc(C(O)(C(F)(F)F)C(F)(F)F)cc3)CC2)ccn1		> 12500	8630	27	
Nc1cccc(S(=O)(=O)N2CCN(c3ccc(C(O)(C(F)(F)F)C(F)(F)F)cc3)CC2)c1		> 12500	645	59	
O=S(=O)(c1ccccc1)N1CCN(c2ccc(C(O)(C(F)(F)F)C(F)(F)F)cc2)CC1		> 12500	1010	94	
C[C@@](O)(c1ccc(N2CCN(S(=O)(=O)c3cccs3)C[C@@H]2CN2[C@H]3COC[C@@H]2[C@H](O)C3)cc1)C(F)(F)F	128	1190	14	118	Drug metabolism (Liver microsome [8]): Active; Drug metabolism (Liver microsome [9]): Active; Drug metabolism (Liver microsome [10]): Active; Drug metabolism (Liver microsome [11]): Active
CC(O)(c1ccc(N2CCN(S(=O)(=O)c3cccs3)C[C@@H]2CN2[C@H]3COC[C@H]2[C@@H](O)C3)cc1)C(F)(F)F (mixture of isomers)	125	1290	26	141	
CC(C)(C)C#CC1CN(S(=O)(=O)c2ccc(N)nc2)CCN1c1ccc(C(O)(C(F)(F)F)C(F)(F)F)cc1 (racemic)	< 14	> 12500	1430	90	
C[C@@](O)(c1ccc(N2CCN(S(=O)(=O)c3cccs3)C[C@@H]2CN2[C@@H]3COC[C@H]2[C@@H](O)C3)cc1)C(F)(F)F	99	1670	25	155	
CC#C[C@H]1CN(S(=O)(=O)c2ccc(N)nc2)CCN1c1ccc(C(O)(C(F)(F)F)C(F)(F)F)cc1					Vd [5]: 3.6 L/kg; fCmax (Mus musculus [12]): 0.068 µM; Activity (Mus musculus [13]): 60%; MRT [6]: 6.2 h; Vd [14]: 1.1 L/kg; bioavailability [15]: 40%; Activity (Mus musculus [16]): 47%; Activity (Mus musculus [17]): 56%; MRT [18]: 9.2 h; bioavailability [7]: 75%
C[C@H]1COCCN1C[C@H]1CN(S(=O)(=O)c2cccs2)CCN1c1ccc(C(C)(O)C(F)(F)F)cc1 (mixture of isomers)	451	820	7	> 399	
CS(=O)(=O)c1ccc([C@@H](CC2CCCC2)C(=O)Nc2nccs2)cc1					Activity (Mus musculus [19]): Active
C[C@](O)(c1ccc(N2CCN(S(=O)(=O)c3cccs3)C[C@@H]2CN2[C@@H]3COC[C@H]2[C@@H](O)C3)cc1)C(F)(F)F	131	> 12500	56	112	
CC(O)(c1ccc(N2CCN(S(=O)(=O)c3cccs3)C[C@@H]2CN2C3CCC2COC3)cc1)C(F)(F)F (mixture of isomers)	320	239	2	> 399	
Nc1csc(S(=O)(=O)N2CCN(c3ccc(C(O)(C(F)(F)F)C(F)(F)F)cc3)CC2)c1		> 12500	324	90	
CC(O)(c1ccc(N2CCN(S(=O)(=O)c3cccs3)C[C@@H]2CN2CCS(=O)(=O)CC2)cc1)C(F)(F)F (mixture of isomers)	92	> 12500	343	50	
C[C@](O)(c1ccc(N2CCN(S(=O)(=O)c3cccs3)C[C@@H]2CN2[C@H]3COC[C@@H]2[C@H](O)C3)cc1)C(F)(F)F	135	4760	16	114	
CC(O)(c1ccc(N2CCN(S(=O)(=O)c3cccs3)C[C@@H]2CN2[C@H]3COC[C@H]2[C@H](O)C3)cc1)C(F)(F)F (mixture of isomers)	302	1690	44	321	
Nc1ncc(S(=O)(=O)N2CCN(c3ccc(C(O)(C(F)(F)F)C(F)(F)F)cc3)CC2)cn1				< 14	
CCC#CC1CN(S(=O)(=O)c2ccc(N)nc2)CCN1c1ccc(C(O)(C(F)(F)F)C(F)(F)F)cc1 (racemic)	< 14	2930	56	109	
Nc1ccc(S(=O)(=O)N2CCN(c3ccc(C(O)(C(F)(F)F)C(F)(F)F)cc3)CC2)s1		> 12500	252	128	
Nc1ccc(S(=O)(=O)N2CCN(c3ccc(C(O)(C(F)(F)F)C(F)(F)F)cc3)CC2)cc1		> 12500	484	49	
Nc1ccc(S(=O)(=O)N2CCN(c3ccc(C(O)(C(F)(F)F)C(F)(F)F)cc3)C(C#CC3CC3)C2)cn1 (racemic)	52	> 12500	779	61	
Nc1ccccc1S(=O)(=O)N1CCN(c2ccc(C(O)(C(F)(F)F)C(F)(F)F)cc2)CC1		> 12500		237	
CC1CS(=O)(=O)CCN1C[C@H]1CN(S(=O)(=O)c2cccs2)CCN1c1ccc(C(C)(O)C(F)(F)F)cc1 (mixture of isomers)	132	> 12500	90	93	
O=S(=O)(c1cccs1)N1CCN(c2ccc(C(O)(C(F)(F)F)C(F)(F)F)cc2)CC1				150	
CC(O)(c1ccc(N2CCN(S(=O)(=O)c3cccs3)C[C@@H]2CN2CCC(F)(F)CC2)cc1)C(F)(F)F (mixture of isomers)	280	> 12500	439	349	
Nc1ccc(S(=O)(=O)N2CCN(c3ccc(C(O)(C(F)(F)F)C(F)(F)F)cc3)CC2)cn1	< 14	> 12500		< 14	Vd [5]: 1.41 L/kg; MRT [6]: 8.4 h; Drug metabolism (Liver microsome [20]): Not Active; clearance [21]: 2 mL/min/kg; bioavailability [7]: 71%
